TNAP inh hiacc: blocks human TNAP under high phosphate acceptor concentration | 200,000 compounds, 0.03% hits | P05186 | purified TNAP, CDP-star luminescence, 1 M DEA | inhibition, % at 20 µM;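 active means over 50% inhibition of tissue-nonspecific alkaline phosphatase at 20 µM in the single-dose screen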;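 further: plate controls were DMSO wells for no effect and EDTA-quenched wells as full inhibition for full effect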
Target sequence (P05186 whole entry, looked up): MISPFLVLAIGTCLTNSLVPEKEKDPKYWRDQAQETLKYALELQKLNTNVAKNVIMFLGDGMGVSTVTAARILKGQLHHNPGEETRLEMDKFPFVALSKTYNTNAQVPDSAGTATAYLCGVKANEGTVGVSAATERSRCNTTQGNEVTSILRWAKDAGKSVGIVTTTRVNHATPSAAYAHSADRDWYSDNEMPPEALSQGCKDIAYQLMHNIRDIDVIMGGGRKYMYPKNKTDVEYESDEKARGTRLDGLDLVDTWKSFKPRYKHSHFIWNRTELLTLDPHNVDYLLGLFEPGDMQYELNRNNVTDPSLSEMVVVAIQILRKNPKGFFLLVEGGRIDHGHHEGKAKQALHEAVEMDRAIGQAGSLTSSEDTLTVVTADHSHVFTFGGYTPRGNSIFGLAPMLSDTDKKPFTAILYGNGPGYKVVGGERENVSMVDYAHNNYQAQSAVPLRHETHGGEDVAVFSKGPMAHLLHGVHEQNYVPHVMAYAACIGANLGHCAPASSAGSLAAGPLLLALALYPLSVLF
PMI activator: activators of human phosphomannose isomerase; P34949; purified human PMI, coupled resazurin fluorescence, 20 min; stronger effect = higher value; 1 = vehicle control, 0 substrate-free wells; activation factor at 20 µM; 190,000 compounds, 0.005% hits; AID 1214;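 active means activation factor of 2 or more at 20 µM, relative to plate controls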
PMI act satM6P: increases human PMI activity with near-saturating mannose 6-phosphate. P34949. coupled PMI enzyme assay, resazurin fluorescence, 20 min; stronger effect = higher value; 1 = untreated enzyme, 0 = substrate-free blank. 190,000 compounds, 0.34% hits. activation factor at 20 µM;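 active means activation factor of 2 or more at 20 µM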
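Test system: human phosphomannose isomerase with PGI, G6PDH, diaphorase coupling enzymes / Doses: 20 µM compound, 1% DMSO / Times: enzyme reaction with compound 20 min at room temperature / Measured by: Diaphorase-driven resazurin-to-resorufin fluorescence, excitation 544, emission 590 nm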
TNAP inh no acc: inhibitors of human TNAP without phosphate acceptor; purified TNAP, CDP-star luminescence, 30 min; inhibition, % at 20 µM; 200,000 compounds, 0.26% hits; P05186;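 active means tissue-nonspecific alkaline phosphatase inhibition above about 50% at 20 µM in the single-dose screen, limit read from the data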;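 further: 0% = DMSO negative control and 100% = EDTA positive control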
TNAP act hiacc: TNAP (human) activation, high acceptor; purified TNAP, CDP-star luminescence, 1 M DEA, 30 min; stronger effect = higher value; 0 = EDTA background, 1 = DMSO-only activity; activation factor at 20 µM; 200,000 tested, under 10 active; AID 1136;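 active means activation factor at least 2 at 20 µM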
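Dosing: 20 µM single point. System: human TNAP. Amount: TNAP 1/800 final. Incubation: 30 min, room temperature. Read-out: TNAP activation factor scaled between EDTA and DMSO control wells. Signal: luminescence from CDP-star hydrolysis. Medium: 1 M DEA, pH 9.8, Mg2+, Zn2+. Control set: EDTA negative control, DMSO positive control.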
Active calls of the source: *. Rows were chosen to be rich in hits. Some 0.64% of all compounds tested hit in one or more screens of this group.

SMILES | TNAP inh hiacc | PMI activator | PMI act satM6P | TNAP inh no acc | TNAP act hiacc
CSc1nc(-c2ccccc2)nn1C(=O)c1ccccc1 | 0 | 0.9 | 0.9 | 56* | 1
O=C(c1n[nH]c2ccccc12)N1CCOCC1 | 1 | 1.1 | 1.1 | 22 | 1
COc1cc(C(=O)Nc2nc(OC)c(-c3ccccc3)c(OC)n2)cc(OC)c1OC | -4 | 1 | 0.9 | -8 | 1
Cc1nnc(NC2=NCCC2)s1 | -10 | 1 | 1 | -23 | 1.1
O=C(CN1CCN(CC(=O)c2ccc(F)cc2)CC1)Nc1ccccc1Cl | 0 | 1.4 | 2.2* | 10 | 1
O=[N+]([O-])c1cccnc1N1CCC(c2cc(-c3ccc(Cl)cc3)n[nH]2)CC1 | 3 | 0.9 | 0.9 | 50* | 1
COc1ccc(-c2[nH]nc3oc(=O)c(CCO)c(C)c23)cc1 | 1 | 1.1 | 1 | 6 | 1
CCOc1ccccc1OCC(=O)O | -6 | 1.1 | 1.2 | -11 | 1.1
N#CCCN/N=C(\Cc1nc2ccccc2[nH]1)c1ccccc1 | 0 | 1 | 1 | -5 | 1
CCc1nnc(NCC(=O)N2CCc3ccccc32)s1 | 2 | 1.1 | 2.2* | -8 | 1
CN(C)c1ccc(/C=C/c2ccncc2)cc1 | -4 | 1 | 1.1 | -5 | 1
CCn1c(SCC(=O)Nc2sc3c(c2C#N)CCC(C(C)(C)C)C3)nnc1-c1ccco1 (stereo not drawn) | 4 | 0.8 | 0.8 | -3 | 1
COc1ccc(-c2nnn(CC(=O)N(CCN3CCOCC3)C(C(=O)NC3CCCC3)c3ccco3)n2)cc1 (stereo not drawn) | -3 | 1 | 1.1 | -19 | 1
CCN(CC)S(=O)(=O)c1ccc(-c2nnc(SCc3nnc(-c4ccccc4)o3)o2)cc1 | -3 | 1.1 | 1.1 | -10 | 1
CSCC[C@H](NC(=O)OC(C)(C)C)c1nnc(SCC(=O)N(C)C)o1 | -8 | 1.1 | 1.1 | -12 | 1.1
O=C(O)c1cccc(N/N=C/c2sc(N3CCOCC3)nc2-c2ccccc2)c1 | 3 | 1.6 | 2.5* | -1 | 1
CSc1nc(-c2ccccc2)nn1S(=O)(=O)c1ccccc1 | -3 | 1.1 | 1.1 | 54* | 1
CCOC(=O)C(NCc1ccccc1)(NC(=O)c1ccccc1)C(F)(F)F (stereo not drawn) | -6 | 0.9 | 1 | -8 | 1.1
COc1ccccc1N1CCN(C(=O)CSc2nc3ncnc(N)c3[nH]2)CC1 | -6 | 1 | 1.1 | 60* | 1.1
c1ccc(N/N=C(\Cc2nc3ccccc3[nH]2)c2ccccc2)cc1 | -1 | 1.8 | 2.9* | -12 | 1
COc1cccc(/C=N/NC(=O)c2cc(C34CC5CC(CC(C5)C3)C4)[nH]n2)c1 | 6 | 0.9 | 0.9 | 86* | 0.9
CCOc1cc(C(c2c(C)[nH][nH]c2=O)c2c(C)[nH][nH]c2=O)ccc1OS(=O)(=O)c1ccc(C)cc1 | 52* | 0.9 | 0.9 | -13 | 0.5
COc1cccc2c(SCC(=O)N/N=C/c3ccccc3)cc(C)nc12 | -3 | 0.9 | 0.9 | -10 | 1
NC(=O)c1ccc(-n2nnnc2SCC(=O)c2ccc(O)c(O)c2)cc1 | 15 | 0.7 | 1.1 | 82* | 0.9
CN(C)c1ccc(/C=C/C(=O)c2ccccc2O)cc1 | 22 | 0.9 | 0.8 | 14 | 0.8
SMILES | TNAP inh hiacc | PMI activator | PMI act satM6P | TNAP inh no acc | TNAP act hiacc
O=c1c2ccccc2cnn1Cc1n[nH]c(=S)n1-c1ccc(F)c(Cl)c1 | -4 | 1 | 1 | 1 | 1
CCN(CC)c1ccc(C(=O)O)cc1 | 7 | 1 | 1 | -2 | 0.9
O=c1/c(=C/c2ccco2)sc2nc(-c3ccccc3Br)nn12 | -6 | 1 | 1.2 | 58* | 1.1
O=C(O)CC(c1ccccc1)n1cccc1 (stereo not drawn) | -3 | 1.3 | 2* | -8 | 1
COc1cccc(/C=N/NC(=O)c2cc(-c3cccn3C)n[nH]2)c1 | 7 | 0.9 | 0.9 | 94* | 0.9
O=c1c2c3c(sc2n2cnnc2n1Cc1ccccc1)CN(Cc1ccccc1)CC3 | 3 | 1.5 | 2* | -4 | 1
CCOC(=O)c1cc(NC(=O)Nc2cc(C)ccn2)c(C)nc1C | 9 | 1.1 | 1.2 | 7 | 0.9
O=C(NC(=S)Nc1ccccc1N1CCCC1)c1cccc(F)c1 | -1 | 0.9 | 0.9 | -20 | 1
CCOc1ccc(-c2cc(C)n3nc(C(N)=O)cc3n2)cc1 | 1 | 1.1 | 1.2 | 7 | 1
O=C(O)c1ccccc1C(=O)N1N=C2/C(=C/c3cccc([N+](=O)[O-])c3)CCCC2C1c1cccc([N+](=O)[O-])c1 (stereo not drawn) | 3 | 1 | 1 | 79* | 1

Compound activity deposited in PubChem BioAssay by Sanford-Burnham Center for Chemical Genomics.
